This sample holds only a part of the variants without activity.
B1: tRNA (parent)
chain: GUUCCGUUGGCGUAAUGGUAACGCGUCUCCCUCCUAAGGAGAAGACUGCGGGUUCGAGUCCCGUACGGAACG

Variants of: B1
Experiment: yeast fitness relative to wild type (ratio to wild type); higher = fitter; tRNA-Arg(CCU), competitive growth, 37 C, YPD
Outline: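 A pool of Saccharomyces cerevisiae strains, each with a tRNA-Arg(CCU) gene variant at the native genomic locus, was competed in YPD at 37°C for 24 hours across six parallel replicates. The variants had been chemically synthesised at a 3% per-site mutation rate over 69 sites, and gene amplicons before and after competition were read by 100-nucleotide paired-end sequencing. Darwinian fitness relative to wild type rested on changes in genotype frequencies. Genotypes required ≥ 100 starting reads, and estimates < 0.5 were set to 0.5.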

Compared with C5U U19A A21G A43C G51C, C5U C27A A42U C49G is higher in yeast fitness: ≤ 0.5 for the first, 0.763 for the second.

C5U G18C G52C and G6A A21C U28A C62U cannot be ordered by yeast fitness: ≤ 0.5 for the first, ≤ 0.5 for the second.

C5U C22U C27U C33U and C5U C34G C61U C66U cannot be ordered by yeast fitness: ≤ 0.5 for the first, ≤ 0.5 for the second.

Compared with C5U U26A C55G C61A, C5U U13G A42U is higher in yeast fitness: ≤ 0.5 for the first, 0.627 for the second.

First: C5U C11A C66G
Second: C5U C30G C61A
The yeast fitness of the first is higher: 0.613 for the first, ≤ 0.5 for the second.

First: C5U C31A U32C A37C G50C A69C
Second: C5U A37U A42U G67A
The yeast fitness of the first is higher: 0.731 for the first, ≤ 0.5 for the second.

Compared with C5U C22U C34A A42U G44C C61A, G6A A45G G67U is higher in yeast fitness: ≤ 0.5 for the first, 0.687 for the second.

G6A A21G C55U C66U and C5U U8A G18A A69C cannot be ordered by yeast fitness: ≤ 0.5 for the first, ≤ 0.5 for the second.

Going from C5U G18C A40G A43C U54A to C5U U13G C61U, the yeast fitness rises from 0.72 to 0.726.

First: C5U U13C U19A A21U C24A
Second: G6A C11A U19A
The yeast fitness of the first is lower: 0.511 for the first, 0.53 for the second.

Going from C5U C31A A40G to C5U C11G A15U U32A U35G C55A C61G, the yeast fitness falls from 0.743 to ≤ 0.5.

First: C5U G17C C30A
Second: C5U C34U C55G
The yeast fitness of the first is higher: 0.548 for the first, ≤ 0.5 for the second.

C5U C24A U26C A40G G56A and C5U G17C C24G G38C G51C U59G cannot be ordered by yeast fitness: ≤ 0.5 for the first, ≤ 0.5 for the second.

Going from C5U A21U A36U A65G to C5U C27G C46U, the yeast fitness rises from ≤ 0.5 to 0.753.

Going from C5U A21G U28C A36G C55A to C5U C24A U32C, the yeast fitness rises from ≤ 0.5 to 0.565.

C5U U16A C24U C66G and G6A A15C A20U A57U cannot be ordered by yeast fitness: ≤ 0.5 for the first, ≤ 0.5 for the second.

C5U U16C U59G and G6A A21C U47A G68A cannot be ordered by yeast fitness: ≤ 0.5 for the first, ≤ 0.5 for the second.

Compared with C5U G44A U64G, G6A C11A A14C U19C U32A A42C U54C C61U G68C is lower in yeast fitness: 0.532 for the first, ≤ 0.5 for the second.

First: G6A A37G C60G A70U
Second: C5U A21U C30G G52A A70U
The yeast fitness of the first is lower: ≤ 0.5 for the first, 0.534 for the second.

G6A A20G A36G C49G C55U and C5U G18C C49U U54G cannot be ordered by yeast fitness: ≤ 0.5 for the first, ≤ 0.5 for the second.

First: G6A A14U C34A A70G
Second: C5U A45C G56A
The yeast fitness of the first is lower: ≤ 0.5 for the first, 0.801 for the second.

G6A C11A U53C and C5U A37C C46U U53C cannot be ordered by yeast fitness: ≤ 0.5 for the first, ≤ 0.5 for the second.

G6A A14U C22U A37G and C5U G38C C60U cannot be ordered by yeast fitness: ≤ 0.5 for the first, ≤ 0.5 for the second.

C5U G17C C30A G50A C66G and G6A A21G C24G A37U cannot be ordered by yeast fitness: ≤ 0.5 for the first, ≤ 0.5 for the second.

Compared with C5U U26C A69C, C5U C27U C34U G44A is lower in yeast fitness: 0.655 for the first, 0.547 for the second.

First: C5U C29A G39C G63A U64C A69C
Second: C5U U13A C61U
The yeast fitness of the first is lower: ≤ 0.5 for the first, 0.624 for the second.

Compared with C5U A42G A65C, C5U A45C C61G is lower in yeast fitness: 0.596 for the first, 0.536 for the second.

Going from C5U C34G U64A to C5U C33U A65G, the yeast fitness rises from ≤ 0.5 to 0.63.

First: C5U C33A A36C A37C A43G A70U
Second: C5U C22G C29A
The yeast fitness of the first is lower: ≤ 0.5 for the first, 0.585 for the second.

Going from C5U C49G to G6A A15C U28A C31G U64A C66U G68C, the yeast fitness falls from 0.919 to ≤ 0.5.

First: G6A A15G C22A
Second: C5U C34A
The yeast fitness of the first is lower: ≤ 0.5 for the first, 0.631 for the second.

First: C5U A36G C55G C66G
Second: C5U G56C C60A
The yeast fitness of the first is lower: ≤ 0.5 for the first, 0.641 for the second.

Going from C5U U13C C22G C29A A45U to C5U G38C, the yeast fitness rises from ≤ 0.5 to 0.719.

Going from C5U U7A U35A A36U A45U to C5U A45G G67A, the yeast fitness rises from ≤ 0.5 to 0.743.

First: C5U G25A C49U
Second: C5U C22U C33U G67A
The yeast fitness of the first is higher: 0.802 for the first, ≤ 0.5 for the second.

Going from G6A A57U G58A A65U to C5U U26G, the yeast fitness rises from ≤ 0.5 to 0.969.

First: C5U U26A
Second: C5U A57U
The yeast fitness of the first is higher: 0.915 for the first, 0.663 for the second.

First: C5U C11A
Second: C5U U32C C49U
The yeast fitness of the first is lower: 0.586 for the first, 0.842 for the second.

Going from C5U A21G A42U U54G to C5U C30A U53A C62U, the yeast fitness rises from 0.533 to 0.659.

Compared with C5U C11U A37G C60G, C5U U13C U19A A21U C24A U54C U59C A69G is lower in yeast fitness: 0.581 for the first, 0.524 for the second.

First: C5U C24U A40C
Second: C5U C24U A40G
The yeast fitness of the first is lower: 0.634 for the first, 0.637 for the second.

First: C5U U32C G39A C60U C61G
Second: C5U G6A
The yeast fitness of the first is lower: 0.527 for the first, 0.884 for the second.

Going from C5U G10A U13A A15G G50C A57G to C5U C11A C24A U28G, the yeast fitness rises from ≤ 0.5 to 0.63.

First: C5U G9A A37C C60U G67A
Second: C5U U47C
The yeast fitness of the first is lower: ≤ 0.5 for the first, 0.96 for the second.

C5U U19C C24A U28A and G6A A14G U35C A36G A45U cannot be ordered by yeast fitness: ≤ 0.5 for the first, ≤ 0.5 for the second.

Compared with C5U G10C C30G C34U A42C, C5U C11A C22G C55G C60G is higher in yeast fitness: ≤ 0.5 for the first, 0.997 for the second.

First: C5U G51C
Second: G6A A15C G39A A65G
The yeast fitness of the first is higher: 0.691 for the first, ≤ 0.5 for the second.

G6A A14U G52A G63C and C5U C29A A37U G38A cannot be ordered by yeast fitness: ≤ 0.5 for the first, ≤ 0.5 for the second.

Compared with G6A A20C U28A C31A C33U A37C G50A A65U, C5U U13G C30U is higher in yeast fitness: ≤ 0.5 for the first, 0.663 for the second.

First: C5U C11A G50C
Second: C5U C34A G38C A70C
The yeast fitness of the first is lower: 0.598 for the first, 0.608 for the second.

Going from C5U U8A G18C C29U A45C to C5U G44C G68U, the yeast fitness rises from 0.554 to 0.663.

Going from C5U C11U A14U to C5U C22U C33U C49U C62G, the yeast fitness falls from 0.57 to ≤ 0.5.

Compared with C5U A40G A45U, C5U G9A G39A G48A A57U is lower in yeast fitness: 0.638 for the first, ≤ 0.5 for the second.

Compared with C5U U28C C29U G63C A65U, G6A A14C A37U is higher in yeast fitness: ≤ 0.5 for the first, 0.689 for the second.

Compared with C5U G18C C22A G51C, C5U C27G C33G A42C U64A is lower in yeast fitness: 0.562 for the first, ≤ 0.5 for the second.

C5U U8C G41C A69U and G6A C11G A21G C27G C29U U35G cannot be ordered by yeast fitness: ≤ 0.5 for the first, ≤ 0.5 for the second.

Going from C5U A21U U32A A40U to C5U G12A C29U, the yeast fitness falls from 0.634 to 0.565.

Compared with C5U U32C U35C C49G, C5U C31A C34U A43G is higher in yeast fitness: ≤ 0.5 for the first, 0.77 for the second.

First: C5U U7C C46U
Second: C5U G12C U13A
The yeast fitness of the first is higher: 0.728 for the first, ≤ 0.5 for the second.

C5U C34A A57G and G6A A36U G41A C60G cannot be ordered by yeast fitness: ≤ 0.5 for the first, ≤ 0.5 for the second.

C5U C27U G58A C60G and C5U A21U C30G G56A C66A cannot be ordered by yeast fitness: ≤ 0.5 for the first, ≤ 0.5 for the second.

C5U U7A C62A and G6A A20C A57C cannot be ordered by yeast fitness: ≤ 0.5 for the first, ≤ 0.5 for the second.

C5U A43G C49G A69C and C5U U7G C24U C34G A37C A42U C66U cannot be ordered by yeast fitness: ≤ 0.5 for the first, ≤ 0.5 for the second.

Compared with G6A A14G G23A C24G G44A, C5U C55A is higher in yeast fitness: ≤ 0.5 for the first, 0.668 for the second.

G6A C11G A21G C27G C29U U35G A70C and C5U A21G C29U C31A G51C cannot be ordered by yeast fitness: ≤ 0.5 for the first, ≤ 0.5 for the second.

C5U G10C C27G U28C G39C C46G A69U and C5U C30G C55G cannot be ordered by yeast fitness: ≤ 0.5 for the first, ≤ 0.5 for the second.

First: G6A C11A A36G C61U C66U
Second: C5U A36U C60U
The yeast fitness of the first is lower: ≤ 0.5 for the first, 0.81 for the second.

First: C5U U7C A40U U59A A65U G68A
Second: C5U U16G C34A U53C C60U
The yeast fitness of the first is higher: 0.649 for the first, ≤ 0.5 for the second.

Going from G6A A36U C66U to C5U G17A A36U U47A C66U, the yeast fitness rises from 0.536 to 0.58.

Compared with C5U U7C U26A, C5U C31U G50A C55G is lower in yeast fitness: 0.677 for the first, 0.57 for the second.

Compared with G6A C11G, C5U C24U is higher in yeast fitness: 0.738 for the first, 0.99 for the second.

First: C5U U28G C61G
Second: C5U U7A U35A A36U A45U C60G
The yeast fitness of the first is higher: 0.58 for the first, ≤ 0.5 for the second.

First: C5U C30G A36U G51A G52A
Second: C5U C29G
The yeast fitness of the first is lower: 0.524 for the first, 0.64 for the second.

Going from C5U U19C C24A U28A C46G C62U A70U to C5U C11U A20U, the yeast fitness rises from ≤ 0.5 to 0.561.

G6A A15C U16C and C5U C22G C31G U54G cannot be ordered by yeast fitness: ≤ 0.5 for the first, ≤ 0.5 for the second.

Going from C5U G17C C24G G38C to G6A C11A A43G G58A A65C C66U, the yeast fitness falls from 0.609 to ≤ 0.5.

First: G6A A45C
Second: C5U A40C
The yeast fitness of the first is lower: 0.738 for the first, 0.851 for the second.

Going from C5U G23C C55A to C5U C11U A15G U53A A65G, the yeast fitness falls from 0.566 to ≤ 0.5.

First: C5U U28A G41A C62U
Second: G6A A21U U26G A70C
The yeast fitness of the first is lower: ≤ 0.5 for the first, 0.569 for the second.

Compared with C5U U8C A20G C30A A57U C61U, G6A A37G is higher in yeast fitness: ≤ 0.5 for the first, 0.722 for the second.

C5U U32A A43G and C5U C24A G39C A70C cannot be ordered by yeast fitness: ≤ 0.5 for the first, ≤ 0.5 for the second.

Compared with C5U C66A, C5U C66G is higher in yeast fitness: 0.729 for the first, 0.779 for the second.

Compared with C5U U13A A43C C46G, G6A A20U C62U A65G is lower in yeast fitness: 0.627 for the first, ≤ 0.5 for the second.

For C5U C31U, the yeast fitness was 1.03.
